As usually defined, the inhibition is the relative decrease from the control value, in per cent.

From ChEMBL document CHEMBL2150957, “Substrate-Selective Inhibition of Cyclooxygenase-2: Development and Evaluation of Achiral Profen Probes” (ACS Med Chem Lett, 2012) come the findings set out here.

Data set [1] concerns the target T1, Prostaglandin G/H synthase 2 (Mus musculus) (UniProt Q05769).
T1 sequence (whole entry): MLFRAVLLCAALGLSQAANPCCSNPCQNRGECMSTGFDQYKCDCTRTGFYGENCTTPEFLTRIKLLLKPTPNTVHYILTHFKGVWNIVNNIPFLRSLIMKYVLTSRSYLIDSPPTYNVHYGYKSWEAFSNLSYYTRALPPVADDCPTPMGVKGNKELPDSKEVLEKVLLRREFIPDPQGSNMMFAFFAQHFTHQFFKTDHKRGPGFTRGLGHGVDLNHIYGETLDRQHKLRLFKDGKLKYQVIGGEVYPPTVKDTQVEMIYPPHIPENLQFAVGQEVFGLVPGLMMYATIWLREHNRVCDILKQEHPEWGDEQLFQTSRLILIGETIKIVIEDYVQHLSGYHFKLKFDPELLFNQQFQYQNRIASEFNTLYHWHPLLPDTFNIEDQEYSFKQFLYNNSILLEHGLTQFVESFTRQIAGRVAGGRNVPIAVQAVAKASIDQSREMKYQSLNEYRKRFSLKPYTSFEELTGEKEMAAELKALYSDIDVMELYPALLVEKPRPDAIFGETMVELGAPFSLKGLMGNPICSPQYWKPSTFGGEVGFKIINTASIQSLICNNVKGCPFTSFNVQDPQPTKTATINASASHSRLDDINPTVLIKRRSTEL
Kind of data set: Inhibition of mouse COX2-mediated arachidonic acid oxygenation at 10 uM preincubated for 3 mins before […] measured after 30 seconds. The procedure, abridged: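 Purified murine COX-2 (40 nM) preincubated 3 min with inhibitor (10 μM) in DMSO, with a solvent control. Arachidonic acid (5 μM) then added and reacted 30 s at 37 °C. Percent inhibition of AA oxygenation. Mean ± standard deviation, n = 6.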

Data set [2] addresses T1, Prostaglandin G/H synthase 2 (Mus musculus). Kind of data set: Inhibition of mouse COX2-mediated 2-arachidonoylglycerol oxygenation at 10 uM preincubated for 3 mins before 2-arachidonoylglycerol addition measured after 30 seconds relative to control. The essentials: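 Purified murine COX-2 (40 nM) preincubated 3 min with inhibitor in DMSO, with a solvent control. 2-AG (5 μM) then added and reacted 30 s at 37 °C. Value is the maximum inhibition at 10 μM inhibitor. Mean ± standard deviation, n = 6.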

For the next data set, the system named is Plasma. Kind of data set: Metabolic stability of the compound in C57BL/6 mouse plasma assessed as parent compound level at 10 mg/kg, ip after 16 hrs. The format is ADME, organism-based. Conditions: in vivo. More on the design: dose 10 mg/kg, route intraperitoneal. The procedure, abridged:
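Blood collected at 72 h, i.e. 16 h after the last injection. Plasma analysed for the dosed compound and, where applicable, its stereoinversion product (S)-flurbiprofen.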

A short description of data set [3]: Plasma concentration in C57BL/6 mouse at 10 mg/kg, ip after 4 hrs. The format is ADME, organism-based. Details: dose 10 mg/kg, route intraperitoneal. The procedure, abridged:
(§1)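 Single i.p. injection in C57BL/6 mice. Blood sampled at 1, 2 and 4 h after dosing and plasma compound concentration measured. n = 3 at 1 h, 2 at 2 h, 3 at 4 h.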

Data set [4] can be described thus: Plasma concentration in C57BL/6 mouse at 10 mg/kg, ip after 1 hr. The format is ADME, organism-based. Details: dose 10 mg/kg, route intraperitoneal. The essentials:
as §1

The nature of data set [5]: Plasma concentration in C57BL/6 mouse at 10 mg/kg, ip after 2 hrs. The format is ADME, organism-based. More on the design: dose 10 mg/kg, route intraperitoneal. The procedure, abridged: as §1
Data set [6] addresses T1, Prostaglandin G/H synthase 2 (Mus musculus). Briefly: Inhibition of COX2-mediated arachidonic acid oxygenation in LPS/IFN-gamma-stimulated mouse RAW264.7 cells assessed as AA to PGE2/PGD2 conversion at 25 uM treated 2 hrs after LPS/IFN-gamma stimulation measured after 6 hrs. The format is cell-based. The procedure, abridged:
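RAW 264.7 macrophages stimulated with lipopolysaccharide and interferon γ to generate endogenous AA and 2-AG. Inhibitor added to the medium at varying doses 2 h after stimulation. Medium collected 6 h after stimulation; prostaglandin levels quantified by LC-MS-MS.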

Regarding `O=C(c1ccccc1)c1cccc(C2(C(=O)O)CC2)c1`, in data set [1], the inhibition came out at 10%. In data set [2], the Imax came out at 75%. Take `O=C(O)Cc1ccc(-c2ccccc2)c(F)c1` [DESMETHYLFLURBIPROFEN]: the inhibition in data set [1] worked out at 7%. In the data set with Plasma, the Stability result is “Unstable”. Further, the concentration at 4 h in data set [3] stood at 6 µM. In data set [4], this compound yielded a concentration at 1 h of 68 µM. In data set [5], this compound gave a concentration at 2 h of 50 µM. As for `COc1ccc2cc(CC(=O)O)ccc2c1`, the inhibition in data set [1] is 16%. The compound `CC(C)(C(=O)O)c1cccc(C(=O)c2ccccc2)c1` gave an inhibition in data set [1] of 32%. In the case of `COc1ccc2cc(C(C)(C)C(=O)O)ccc2c1`, in data set [1], the inhibition is 7%. In addition, the Imax in data set [2] amounted to 12%. The like results for `CC(C)Cc1ccc(C(C)(C)C(=O)O)cc1` were, in that order, 5% and 5%. The like results for `COc1ccc2cc(C3(C(=O)O)CC3)ccc2c1` were, in that order, 6% and 77%.

In the case of `CC(C)Cc1ccc(CC(=O)O)cc1`, in data set [1], the inhibition amounted to 14%. In data set [1], `CC(C)Cc1ccc(C2(C(=O)O)CC2)cc1` displayed an inhibition of 10%. In data set [2], this compound showed an Imax of 45%. The compound `O=C(O)Cc1cccc(Oc2ccccc2)c1` displayed an inhibition in data set [1] of 24%. Also, the Imax in data set [2] amounted to 68%. Regarding `O=C(O)C1(c2ccc(-c3ccccc3)c(F)c2)CC1`, the inhibition in data set [1] came out at 0%; in data set [6], 55%. This compound also displayed an Imax in data set [2] of 87%.

Consider `CC(C)(C(=O)O)c1cccc(Oc2ccccc2)c1`, for which the inhibition in data set [1] came out at 17%. The Imax in data set [2] worked out at 65%. Compound `O=C(O)Cc1cccc(C(=O)c2ccccc2)c1` yielded an inhibition in data set [1] of 10%.

`O=C(O)C1(c2cccc(Oc3ccccc3)c2)CC1`: the inhibition in data set [1] was 15%. With `CC(C)(C(=O)O)c1ccc(-c2ccccc2)c(F)c1`, the inhibition is 5% in data set [1] and 40% in data set [6].
